# Reference: ChEMBL document CHEMBL1126298, “New triazine derivatives as potent modulators of multidrug resistance” (1992)
# Key:
# DC3F/AD [1] = assay: In vitro activity in DC-3F/AD cell line Ratio of IC50(actinomycin D alone) / IC50(actinomycin D + modulator) at a concentration of 10 uM
# DC3F/AD [2] = assay: In vitro activity in DC-3F/AD cell line(Ratio of IC50(actinomycin D alone) / IC50(actinomycin D + modulator) at a concentration of 5 uM
# DC3F/AD [3] = assay: Increase in adriamycin uptake in modulator-treated cells relative to untreated cells at a concentration of 10 uM; assay type: functional, Cricetulus griseus
# Procedure, shortened: (§1)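 DC-3F/AD or KB-A1 cells (5 × 10⁶/mL) were incubated at 37 °C for 5 h with 50 μM adriamycin plus modulator (2.5–10 μM range). ADR fluorescence of 10 000 cells was read by flow cytometry at 4 °C with 488 nm argon-laser excitation. The value is the increase in mean fluorescence of treated cells over untreated cells.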
# DC3F/AD [4] = assay: Percent of cell viability remaining after incubating with a 10 uM concentration; assay type: functional, Cricetulus griseus
# Procedure, shortened: (§2)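 Cells were grown with modulator alone for 4 days under the same conditions as the chemosensitivity assay, and read by MTT. Viability = (absorbance with modulator/absorbance of control cells) × 100. "tox" marks viability below 25%.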
# DC3F/AD [5] = assay: Percent of cell viability remaining after incubating the cells with the modulator alone a concentration of 5 uM; assay type: functional, Cricetulus griseus
# Procedure, shortened: as §2
# DC3F/AD [6] = assay: Increase in adriamycin uptake in modulator-treated cells relative to untreated cells at a concentration of 5 uM; assay type: functional, Cricetulus griseus
# Procedure, shortened: as §1
# KB [7] = assay: In vitro activity in KB-A1 cell line activity expressed as fold reversion (Ratio of IC50(adriamycin alone) / IC50(adriamycin + modulator) at a concentration of 5 uM; assay type: functional, Homo sapiens
# Procedure, shortened: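 Human epidermoid KB-A1 cells (Pgp-overexpressing) were grown in RPMI 1640 with 10% FCS and 10 mM HEPES (pH 7.4). They were exposed for 4 days to adriamycin (nine graded concentrations, in triplicate) with or without 5 μM modulator. IC50 was read by the MTT assay. Fold reversion = IC50(ADR alone)/IC50(ADR + modulator).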
# KB [8] = assay: Increase in adriamycin uptake in modulator-treated cells relative to untreated KB-A1 cells at a concentration of 5 uM; assay type: functional, Homo sapiens
# Procedure, shortened: as §1
# KB [9] = assay: Percent of cell viability remaining after incubating the cells with the modulator alone; assay type: functional, Homo sapiens; set-up: concentration or dose not given beside the values
# Procedure, shortened: as §2
smiles,measurement,setting,value
C=CCNc1nc(NCC=C)nc(N2CCC(N(C)CC(c3ccccc3)c3ccccc3)CC2)n1,Fold reversion,DC3F/AD [1],1418
same,Fold reversion,DC3F/AD [2],354
same,Increase,DC3F/AD [3],27.9
same,Viability,DC3F/AD [4],85%
same,Viability,DC3F/AD [5],88%
same,Increase,DC3F/AD [6],20.6
C=CCNc1nc(NCC=C)nc(N2CCN(CCCC(c3ccc(F)cc3)c3ccc(F)cc3)CC2)n1,Fold reversion,DC3F/AD [1],<25
same,Fold reversion,DC3F/AD [2],171
same,Viability,DC3F/AD [5],50%
C=CCNc1nc(N)nc(N2CCC(NCC3c4ccccc4CCc4ccccc43)CC2)n1,Fold reversion,KB [7],89
same,Fold reversion,DC3F/AD [2],421
same,Increase,KB [8],16.3
same,Increase,DC3F/AD [3],11
same,Viability,DC3F/AD [5],92%
same,Viability,KB [9],122%
same,Increase,DC3F/AD [6],6.7
C=CCNc1nc(NCC=C)nc(NCC(O)CN2CCC(NCC3c4ccccc4CCc4ccccc43)CC2)n1 (stereo unspecified),Fold reversion,KB [7],<25
same,Fold reversion,DC3F/AD [2],1
same,Increase,KB [8],5.5
same,Increase,DC3F/AD [3],12.6
same,Viability,DC3F/AD [5],98%
same,Increase,DC3F/AD [6],10.5
C=CCNc1nc(NCC=C)nc(NCC2CCN(CC3c4ccccc4CCc4ccccc43)CC2)n1,Fold reversion,KB [7],12
same,Fold reversion,DC3F/AD [1],<25
same,Fold reversion,DC3F/AD [2],353
same,Increase,KB [8],9.8
same,Increase,DC3F/AD [3],21
same,Viability,DC3F/AD [5],57%
same,Viability,KB [9],53%
same,Increase,DC3F/AD [6],19.3
C=CCNc1nc(NCC=C)nc(N2CCN(CCC(c3ccccc3)c3ccccc3)CC2)n1,Fold reversion,DC3F/AD [1],598
same,Fold reversion,DC3F/AD [2],42
same,Increase,DC3F/AD [3],1.2
same,Viability,DC3F/AD [4],64%
same,Viability,DC3F/AD [5],72%
same,Increase,DC3F/AD [6],0
C=CCNc1nc(NCC=C)nc(N2CCC(NCC3c4ccccc4CS(=O)(=O)c4ccccc43)CC2)n1 (stereo unspecified),Fold reversion,DC3F/AD [1],2536
same,Fold reversion,DC3F/AD [2],27
same,Viability,DC3F/AD [4],94%
same,Viability,DC3F/AD [5],90%
C=CCNc1cc(N2CCC(NCC(c3ccccc3)c3ccccc3)CC2)nc(NCC=C)n1,Fold reversion,DC3F/AD [1],<25
same,Fold reversion,DC3F/AD [2],472
same,Increase,DC3F/AD [3],16.3
same,Viability,DC3F/AD [5],67%
same,Increase,DC3F/AD [6],15.1
C=CCNc1nc(NCC=C)nc(N2CCC(NC(c3ccc(F)cc3)c3ccc(F)cc3)CC2)n1,Fold reversion,DC3F/AD [1],1212
same,Fold reversion,DC3F/AD [2],388
same,Increase,DC3F/AD [3],25.1
same,Viability,DC3F/AD [4],56%
same,Viability,DC3F/AD [5],76%
same,Increase,DC3F/AD [6],16
C=CCNc1nc(NCC=C)nc(N2CCC(NCC(c3ccccc3)(c3ccccc3)c3ccccc3)CC2)n1,Fold reversion,DC3F/AD [1],<25
same,Fold reversion,DC3F/AD [2],57
same,Viability,DC3F/AD [5],59%
C=CCNc1nc(NCC=C)nc(N2CCC(NCCC(c3ccc(OC)c(OC)c3)c3ccc(OC)c(OC)c3)CC2)n1,Fold reversion,KB [7],6
same,Fold reversion,DC3F/AD [1],12
same,Fold reversion,DC3F/AD [2],12
same,Increase,DC3F/AD [3],2.9
same,Viability,DC3F/AD [4],114%
same,Viability,DC3F/AD [5],115%
same,Viability,KB [9],100%
same,Increase,DC3F/AD [6],1.6
C/C=C/CNc1nc(NC/C=C/C)nc(N2CCC(NC(c3ccc(F)cc3)c3ccc(F)cc3)CC2)n1.Cl.Cl,Fold reversion,DC3F/AD [1],339
same,Fold reversion,DC3F/AD [2],146
same,Viability,DC3F/AD [4],43%
same,Viability,DC3F/AD [5],82%
C=CCNc1cc(N2CCC(NC(c3ccc(F)cc3)c3ccc(F)cc3)CC2)nc(NCC=C)n1.Cl.Cl,Fold reversion,DC3F/AD [1],<25
same,Fold reversion,DC3F/AD [2],1174
same,Viability,DC3F/AD [5],49%
C=CCNc1nc(NCCC)nc(N2CCC(NC(c3ccc(F)cc3)c3ccc(F)cc3)CC2)n1.Cl.Cl,Fold reversion,DC3F/AD [1],2220
same,Increase,DC3F/AD [3],25.5
same,Viability,DC3F/AD [4],47%
same,Increase,DC3F/AD [6],19.8
C=CCNc1nc(NCC=C)nc(N2CCC(SCCC(c3ccccc3)c3ccccc3)CC2)n1,Fold reversion,DC3F/AD [1],248
same,Fold reversion,DC3F/AD [2],41
same,Increase,DC3F/AD [3],19.7
same,Viability,DC3F/AD [4],79%
same,Viability,DC3F/AD [5],85%
same,Increase,DC3F/AD [6],8
C=CCNc1nc(NCC=C)nc(N2CCC(NC(c3ccccc3)c3ccc(F)cc3)CC2)n1.Cl (stereo unspecified),Fold reversion,DC3F/AD [1],1796
same,Fold reversion,DC3F/AD [2],732
same,Increase,DC3F/AD [3],19.4
same,Viability,DC3F/AD [4],54%
same,Viability,DC3F/AD [5],72%
same,Increase,DC3F/AD [6],10.5
C=CCNc1nc(NCC=C)nc(N2CCC(OC(c3ccc(F)cc3)c3ccc(F)cc3)CC2)n1.Cl,Fold reversion,DC3F/AD [1],969
same,Fold reversion,DC3F/AD [2],290
same,Increase,DC3F/AD [3],16.1
same,Viability,DC3F/AD [4],56%
same,Viability,DC3F/AD [5],70%
same,Increase,DC3F/AD [6],11.4
